Measured values taken from publication PMC7719619 (Angewandte Chemie (International ed. in English), 2020).
Values after ≈ are worked out from the molar mass of the structure shown. Square brackets hold non-standard residues; d marks the D form. Peptide text beside a SMILES is read from it. Gly(N-CH2-oxan-4-yl) = O=C(O)CNCC1CCOCC1; NCyclohexylmethylGly = O=C(O)CNCC1CCCCC1; NMeL = CN[C@@H](CC(C)C)C(=O)O; NMeA = CN[CH](C)C(=O)O; NEtG = CCNCC(=O)O

Assays:
oral bioavailability = assay type: in vivo; settings: mouse; for bioavailability: in vivo, po, Oral bioavailability, No inhib., no inhibitors, mean (two individual values)
Outline: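 Oral dosing in mice with no pretreatment by CYP or P-gp inhibitor. Oral bioavailability (F) reported as the mean of two independent experiments, with the individual values also given.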

[1] = assay type: in vitro ADME; settings: serum
physchem = assay type: physicochemical
[2] = assay type: in vitro ADME; settings: microsomes
P-gp = P-gp (Homo sapiens, UniProt P08183); assay: P-gp efflux ratio; assay type: in vitro ADME; settings: not told
MDCK permeability = assay type: in vitro ADME; settings: dog
[3] = pH 6.8, aqueous solubility at pH 6.8

Sequence of P-gp (P08183 whole entry): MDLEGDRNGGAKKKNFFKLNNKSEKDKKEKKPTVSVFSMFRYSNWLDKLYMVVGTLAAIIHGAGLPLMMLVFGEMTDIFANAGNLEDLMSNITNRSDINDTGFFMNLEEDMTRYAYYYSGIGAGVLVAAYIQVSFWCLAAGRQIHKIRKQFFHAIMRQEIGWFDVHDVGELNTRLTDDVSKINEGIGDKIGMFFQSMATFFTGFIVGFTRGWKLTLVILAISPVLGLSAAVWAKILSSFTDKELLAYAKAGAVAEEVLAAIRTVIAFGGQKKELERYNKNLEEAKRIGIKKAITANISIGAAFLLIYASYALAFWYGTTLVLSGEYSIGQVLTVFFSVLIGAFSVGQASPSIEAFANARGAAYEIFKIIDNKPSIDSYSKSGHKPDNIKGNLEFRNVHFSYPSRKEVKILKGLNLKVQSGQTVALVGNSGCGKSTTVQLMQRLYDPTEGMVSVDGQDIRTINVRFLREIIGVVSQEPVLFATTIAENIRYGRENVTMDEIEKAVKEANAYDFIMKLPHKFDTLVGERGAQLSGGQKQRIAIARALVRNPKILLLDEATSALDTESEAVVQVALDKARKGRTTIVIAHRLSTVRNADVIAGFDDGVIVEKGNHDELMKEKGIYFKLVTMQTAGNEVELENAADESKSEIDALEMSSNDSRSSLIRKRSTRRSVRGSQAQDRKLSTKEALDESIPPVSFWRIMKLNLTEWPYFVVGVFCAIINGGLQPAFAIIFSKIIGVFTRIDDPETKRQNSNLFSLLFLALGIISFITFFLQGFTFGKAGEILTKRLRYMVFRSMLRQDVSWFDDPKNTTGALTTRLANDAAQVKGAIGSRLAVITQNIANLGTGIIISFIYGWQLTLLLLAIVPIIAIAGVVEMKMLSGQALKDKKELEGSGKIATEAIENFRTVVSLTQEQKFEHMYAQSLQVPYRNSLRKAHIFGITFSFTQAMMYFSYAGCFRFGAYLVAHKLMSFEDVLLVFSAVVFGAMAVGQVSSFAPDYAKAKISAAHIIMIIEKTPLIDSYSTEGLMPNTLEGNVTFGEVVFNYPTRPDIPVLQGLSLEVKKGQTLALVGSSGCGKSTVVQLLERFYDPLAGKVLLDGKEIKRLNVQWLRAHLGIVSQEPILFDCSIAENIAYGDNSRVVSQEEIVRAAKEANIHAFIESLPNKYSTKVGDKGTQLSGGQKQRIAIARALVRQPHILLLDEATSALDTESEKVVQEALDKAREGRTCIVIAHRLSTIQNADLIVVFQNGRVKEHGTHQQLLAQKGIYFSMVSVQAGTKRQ

Q: Which results are given for `CCN1CC(=O)NC(CC(C)C)C(=O)N(C)C(C)C(=O)NC(CC(C)C)C(=O)N2CCCC2C(=O)N(CC2CCOCC2)CC(=O)NC(CC(C)C)C(=O)N(C)C(C)C(=O)NC(C)C(=O)N2CCCC2C1=O` (stereo not drawn) [A03] (cyclo([NEtG]L[NMeA]LP[Gly(N-CH2-oxan-4-yl)]L[NMeA]AP); configuration not given here)?
A: oral BA (F) (oral bioavailability; 3 mg/kg, no CYP or P-gp inhibition): 1%; bioavailability (oral bioavailability): 1%; fraction unbound [1]: 0.31; solubility (physchem; pH 1.2, aq. sol. pH 1.2): 1800 µg/mL (≈ 1770 µM); aq. sol. pH 6.8 (physchem): 1900 μg/mL; microsomal stability [2]: 64%; efflux ratio (P-gp): 6.4; Papp (MDCK permeability): 0.4 ×10⁻⁶ cm/s

Q: Which results are given for `CCN1CC(=O)NC(CC(C)C)C(=O)N(C)C(C)C(=O)NC(CC(C)C)C(=O)N2CCCC2C(=O)N(CC2CCCCC2)CC(=O)NC(CC(C)C)C(=O)N(C)C(C)C(=O)NC(Cc2ccccc2)C(=O)N2CCCC2C1=O` (stereo not drawn) [A08] (cyclo([NEtG]L[NMeA]LP[NCyclohexylmethylGly]L[NMeA]FP); configuration not given here)?
A: bioavailability (oral bioavailability): 5%; fraction unbound [1]: < 0.002; solubility (physchem; pH 1.2, aq. sol. pH 1.2): 2.5 µg/mL (≈ 2.29 µM); solubility (physchem; pH 6.8, aq. sol. pH 6.8): 6.8 µg/mL (≈ 6.24 µM); solubility (physchem; [3]): 7 µg/mL (≈ 6.43 µM); microsomal stability [2]: 33%; efflux ratio (P-gp): 8.5; Papp (MDCK permeability): 24.7 ×10⁻⁶ cm/s

Q: What does the source list for `CCN1CC(=O)N[C@@H](CC(C)C)C(=O)N(C)[C@@H](C)C(=O)N[C@@H](CC(C)C)C(=O)N2CCC[C@@H]2C(=O)N(CC2CCOCC2)CC(=O)N[C@@H](CC(C)C)C(=O)N(C)[C@@H](C)C(=O)N[C@@H](Cc2ccccc2)C(=O)N2CCC[C@@H]2C1=O` [A09] (cyclo([NEtG]L[NMeA]L[dP][Gly(N-CH2-oxan-4-yl)]L[NMeA]F[dP]))?
A: bioavailability (oral bioavailability): 2%; fraction unbound [1]: 0.02; solubility (physchem; pH 1.2, aq. sol. pH 1.2): 590 µg/mL (≈ 541 µM); aq. sol. pH 6.8 (physchem): 640 μg/mL; microsomal stability [2]: 67%; efflux ratio (P-gp): 46.9

Q: What does the source list for `CCN1CC(=O)N[C@@H](CC(C)C)C(=O)N2CCC[C@@H]2C(=O)N(C)[C@@H](CC(C)C)C(=O)N[C@@H](C)C(=O)N(CC2CCCCC2)CC(=O)N[C@@H](Cc2ccccc2)C(=O)N2CCC[C@@H]2C(=O)N(C)[C@@H](CC(C)C)C(=O)N[C@@H](C)C1=O` [B08] (cyclo([NEtG]L[dP][NMeL]A[NCyclohexylmethylGly]F[dP][NMeL]A))?
A: aq. sol. pH 1.2 (physchem; pH 1.2): 210 μg/mL; aq. sol. pH 6.8 (physchem): 210 μg/mL; solubility (physchem; [3]): 210 µg/mL (≈ 193 µM); microsomal stability [2]: 53%

Q: What does the source list for `CCN1CC(=O)N[C@@H](CC(C)C)C(=O)N2CCC[C@@H]2C(=O)N(C)[C@@H](CC(C)C)C(=O)N[C@@H](C)C(=O)N(CC2CCOCC2)CC(=O)N[C@@H](Cc2ccccc2)C(=O)N2CCC[C@@H]2C(=O)N(C)[C@@H](CC(C)C)C(=O)N[C@@H](C)C1=O` [B09] (cyclo(A[NEtG]L[dP][NMeL]A[Gly(N-CH2-oxan-4-yl)]F[dP][NMeL]))?
A: bioavailability (oral bioavailability): 1%; solubility (physchem; pH 1.2, aq. sol. pH 1.2): 2100 µg/mL (≈ 1920 µM); aq. sol. pH 6.8 (physchem): 2200 μg/mL; microsomal stability [2]: 90%
